Measured values as given in ChEMBL document CHEMBL1124747, “Properties of the nucleic acid photoaffinity labeling agent 3-azidoamsacrine” (J Med Chem, 1990).

Assays:
[1] = Ability to block cleavage of AG/CT site in AluI enzyme with the light activated test compound, DNA ratio 1(no. of sites=16); += light activation
Method in brief: (§1)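 pBR322 plasmid mixed with drug at 0.015, 0.12 or 0.48 mM (drug:DNA 1:8, 1:1 or 4:1), equilibrated on ice 30 min in the dark in 5 mM potassium phosphate pH 5.5, then irradiated 1 h with a medium-pressure Hg lamp (<340 nm filtered); dark set kept as control. Digested overnight with 10× excess enzyme plus DTT; fragments resolved on 1.2% agarose in TBE.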

[2] = Ability to block cleavage of AG/CT site in AluI enzyme with the light activated test compound, DNA ratio 1:8(no. of sites=16); += light activation; method in brief: as §1
[3] = Ability to block cleavage of AG/CT site in AluI enzyme with the light activated test compound, DNA ratio 4(no. of sites=16); += light activation; method in brief: as §1
[4] = Ability to block cleavage of GG/CC site in HaeIII enzyme with the light activated test compound/DNA ratio 1:8(no. of sites=22); += light activation; method in brief: as §1
[5] = Ability to block cleavage of GG/CC site in HaeIII enzyme with the light activated test compound/DNA ratio 4(no. of sites=22); += light activation; method in brief: as §1
[6] = Ability to block cleavage of G/ANTC site in Hinf1 enzyme with the light activated test compound/DNA ratio 1(no. of sites=10); += light activation; method in brief: as §1
[7] = Ability to block cleavage of G/ANTC site in Hinf1 enzyme with the light activated test compound/DNA ratio 1:8(no. of sites=10); += light activation; method in brief: as §1
[8] = Ability to block cleavage of G/ANTC site in Hinf1 enzyme with the light activated test compound/DNA ratio 4(no. of sites=10); += light activation; method in brief: as §1
[9] = Relative mutation induction for L5178Y cells was evaluated at dose 0.005 mg/mL in dark condition (expt-II); type: functional, Mus musculus
Method in brief: (§2)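 L5178Y suspension cells (3 × 10^6/mL, 5% CO2, 37 °C, shaking) exposed 20 h without activating enzyme; light arm irradiated 6.5 min (Hg lamp, <340 nm filtered). Cells washed, grown 24 h more and kept at 3 × 10^5/mL. Viability from 200 cells in soft agar; TFT (0.1 mg/mL) resistant colonies from 10^6 cells in triplicate dishes, counted at 10 days.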

[10] = Relative toxicity against mammalian L5178Y cells at dose 0.005 mg/mL in dark condition (expt-II); type: functional, Mus musculus
Method in brief: (§3)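 L5178Y mouse cells in suspension, 3 × 10^6 cells/mL, were exposed for 20 h at 37 °C in a shaker at 150 rpm under 5% CO2, without an activating enzyme. Light arms were irradiated for 6.5 min with a medium-pressure Hg lamp filtered to remove light below 340 nm; dark arms were not. Toxicity was taken as the Coulter-counted density of treated cells versus solvent control.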

[11] = Relative toxicity against mammalian L5178Y cells at dose 0.005 mg/mL in light condition (expt-II); type: functional, Mus musculus; method in brief: as §3
[12] = Viability of L5178Y cells was evaluated at dose 0.005 mg/mL in dark condition (expt-II); type: functional, Mus musculus
Method in brief: (§4)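 L5178Y cells were exposed for 20 h at 3 × 10^6 cells/mL. Light arms then received 6.5 min of Hg-lamp irradiation filtered to remove light below 340 nm. Cells were washed twice in Fischer's medium, grown a further 24 h and held at 3 × 10^5 cells/mL. For viability, 200 cells were plated in soft-agar cloning medium in triplicate dishes, and colonies were counted by an automated counter after 10 days.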

[13] = Mutation frequency for L5178Y cells was evaluated at dose 0.005 mg/mL in light-I condition (expt-I); type: functional, Mus musculus; method in brief: as §2
[14] = Mutation frequency for L5178Y cells was evaluated at dose 0.008 mg/mL in dark-II condition (expt-I); type: functional, Mus musculus; method in brief: as §2
[15] = Relative mutation induction for L5178Y cells was evaluated at dose 0.005 mg/mL in dark-I condition (expt-I); type: functional, Mus musculus; method in brief: as §2
[16] = Relative toxicity against mammalian L5178Y cells at dose 0.005 mg/mL in light-1 condition (expt-I); type: functional, Mus musculus; method in brief: as §3
[17] = Viability of L5178Y cells was evaluated at dose 0.005 mg/mL in light-I condition (expt-I); type: functional, Mus musculus; method in brief: as §4
[18] = Mean value of mutation induction for L5178Y cells was evaluated at dose 0.005 mg/mL in light condition (expt-II); type: functional, Mus musculus; method in brief: as §2
[19] = Mutation frequency for L5178Y cells was evaluated at dose 0.005 mg/mL in light condition (expt-II); type: functional, Mus musculus; method in brief: as §2
[20] = Mean value of mutation induction for L5178Y cells was evaluated at dose 0.008 mg/mL in dark-II condition (expt-I); type: functional, Mus musculus; method in brief: as §2
[21] = Mean value of mutation induction for L5178Y cells was evaluated at dose 0.008 mg/mL in light-II condition (expt-I); type: functional, Mus musculus; method in brief: as §2
[22] = Ability to block cleavage of GCC/GGC site in NaeI enzyme with the light activated test compound/DNA ratio 1(no. of sites=4); += light activation; method in brief: as §1
[23] = Ability to block cleavage of GCC/GGC site in NaeI enzyme with the light activated test compound/DNA ratio 4(no. of sites=4); += light activation; method in brief: as §1
[24] = Ability to block cleavage of […] site in NciI enzyme with the light activated test compound/DNA ratio 1(no. of sites=10); += light activation; method in brief: as §1
[25] = Ability to block cleavage of G/GNCC site in Restriction endonuclease Sau961 with the light activated test compound/DNA ratio 4(no. of sites=15); += light activation; method in brief: as §1
[26] = Ability to block cleavage of G/GNCC site in Restriction endonuclease Sau961 with the light activated test compound/DNA ratio 1:8(no. of sites=15); += light activation; method in brief: as §1

In the case of COc1cc(NS(C)(=O)=O)ccc1Nc1c2ccccc2nc2cc(N=[N+]=[N-])ccc12.Cl, the Blockage activity [1] is reported as “Light activation”, the Blockage activity [2] is reported as “Light activation” and the Blockage activity [3] is reported as “Light activation”. For the same compound, the Blockage activity [4] was “Light activation”, the Blockage activity [5] was “Light activation” and the Blockage activity [6] was “Light activation”. The Blockage activity [7] was “Light activation”, the Blockage activity [8] was “Light activation” and the Relative activity [9] was 124. The Relative toxicity [10] was 65, the Relative toxicity [11] was 65 and the Viability [12] was 37.7. For the same compound, the Mutation frequency [13] was 434 10e6 F, the Mutation frequency [14] was 565 10e6 F and the Relative activity [15] was 53. The Relative toxicity [16] was 69, the Viability [17] was 57 and the Mean value [18] was 114.3. The Mutation frequency [19] was 640 10e6 F, the Mean value [20] was 63 and the Mean value [21] was 0. For the same compound, the Blockage activity [22] was “Light activation”, the Blockage activity [23] was “Light activation” and the Blockage activity [24] was “Light activation”. The Blockage activity [25] was “Light activation” and the Blockage activity [26] was “Light activation”.
